The list is not random: actives were taken first. Their share in the collection is about 3.8%.
KCNQ1 pot = human KCNQ1 channel potentiation or activation | P51787 | B-score at 10 µM | CHO-K1 KCNQ1, thallium flux FluxOR fluorescence; stronger effect = higher value | 0.35% of 310,000 active | AID 2648;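 active = fluorescence ratio B-score, a plate-corrected score, at least three library SD, with initial intensity B-score within 5 SD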
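Test system: CHO-K1 cells stably expressing KCNQ1 / Medium: assay buffer / Also added: depolarizing K+/Tl+ stimulus, K2SO4 and Tl2SO4 each 12.5 mM in 5x stock / Incubation: 90 min dye loading and 20 min compound exposure, both at room temperature / Signal: thallium influx via FluxOR fluorescence, kinetic imaging / Evaluation: B score of baseline-normalized fluorescence ratio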
Kir21 inh = inhibitors of mouse Kir2.1 inward-rectifier potassium channel | B-score at 10 µM | 0.85% of 310,000 active | P35561 | AID 1672 | HEK293-Kir2.1, FluxOR thallium flux fluorescence; stronger effect = lower value;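 active = fluorescence ratio B-score at or below minus 3 SD of library scores, with starting-brightness B-score within 2 SD, cut at about -4.2 in these data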;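 note: channel flux triggered by added potassium and thallium sulfate stimulus; B-score of peak minus minimum fluorescence over baseline after thallium stimulus; more negative B-score means stronger Kir2.1 block with less thallium influx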
KCNK9 inh = blocks the human KCNK9 two-pore domain potassium channel. Q9NPC2. HEK293 KCNK9, FluxOR thallium flux fluorescence; stronger effect = lower value. B-score at 10 µM. 1.2% of 310,000 active. AID 488922;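 active = ratio B-score over 3 SD below the library mean, with starting fluorescence within 5 SD of its mean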;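 note: negative B-score means less thallium flux so channel inhibition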
Target sequence (Q9NPC2 whole entry, looked up, the tested form may be a part): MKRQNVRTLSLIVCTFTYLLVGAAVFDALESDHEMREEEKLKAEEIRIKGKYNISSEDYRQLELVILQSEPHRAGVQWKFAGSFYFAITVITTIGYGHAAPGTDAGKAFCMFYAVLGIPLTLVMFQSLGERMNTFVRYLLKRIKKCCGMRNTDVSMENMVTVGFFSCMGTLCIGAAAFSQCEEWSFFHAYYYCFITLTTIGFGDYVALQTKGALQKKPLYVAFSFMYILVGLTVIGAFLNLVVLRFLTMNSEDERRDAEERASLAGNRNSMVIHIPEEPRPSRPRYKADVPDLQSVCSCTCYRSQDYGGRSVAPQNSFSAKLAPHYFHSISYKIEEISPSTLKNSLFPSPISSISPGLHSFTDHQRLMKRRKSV
hERG protect = hERG (human) protection from proarrhythmic block | Q12809 | activation (rescue from dofetilide block), less the hit threshold, % at 10 µM | 0.51% of 310,000 active | AID 1511 | CHO-hERG, FluxOR thallium flux, dofetilide IC70 present;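 active = activation above the mean of controls blocked by dofetilide plus 5 SD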;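 note: thallium influx through hERG after potassium depolarization seen as dye fluorescence rise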
KCNK3 inh = human KCNK3 channel inhibition, primary screen | AID 602410 | O14649 | CHO-KCNK3 thallium flux, FluxOR fluorescence; stronger effect = lower value | 0.84% of 340,000 active | B-score at 10 µM;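 active = B-score under library mean minus 4 SD, starting fluorescence ratio at most library mean plus 5 SD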;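 note: more negative B-score means stronger inhibition of thallium flux through KCNK3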
KCNQ1 block = human KCNQ1 channel inhibition | 1.3% of 310,000 active | CHO-K1 KCNQ1, FluxOR thallium flux fluorescence; stronger effect = higher value | B-score at 10 µM | P51787;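 active = compounds whose thallium flux B-score, printed positive for inhibition, exceeds three library SD while starting fluorescence stays within three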;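 note: channel opened by potassium depolarization with thallium stimulus after 20 min compound exposure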
KCNK9 block conf = confirmation of human KCNK9 potassium channel inhibitors; shares compounds with KCNK9 inh; HEK293 KCNK9 cells, FluxOR thallium flux fluorescence; inhibition, % at 10 µM; 43% of 4,900 active; AID 492992;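 active = thallium signal inhibited by more than 5 SD of the compound-free buffer control wells, on both duplicate plates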;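 note: 0% = assay buffer control wells without compound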
Kir21 sel = mouse Kir2.1 off-target activity of KCNK9 modulators | shares compounds with KCNK9 inh | Kir2.1 cells, FluxOR thallium flux fluorescence | inhibition, % at 10 µM | 4% of 4,900 active | AID 492993;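 active = thallium signal drop more than 5 SD beyond the mean of the no-compound control wells, seen in both duplicate plates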;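 note: signal is fluorescence rise after thallium addition divided by baseline fluorescence; plate controls were assay buffer only for no effect and full block by chlorpromazine control for full effect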
KCNK9 uninduced = non-induced cell nonspecific activity of KCNK9 modulators | shares compounds with KCNK9 inh | non-induced KCNK9-HEK293, FluxOR thallium flux | inhibition, % at 10 µM | 40% of 4,900 active;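 active = thallium signal drop beyond 5 SD of the untreated control mean, on both duplicate plates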;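 note: plate controls were buffer only IC0 wells for no effect and SID17386958 at its maximal inhibitory level for full effect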
Starred values were filed as active, the others as inactive; i = inactive; x = no result given.

SMILES | KCNQ1 pot | Kir21 inh | KCNK9 inh | hERG protect | KCNK3 inh | KCNQ1 block | KCNK9 block conf | Kir21 sel | KCNK9 uninduced
CC(NC(=O)Nc1ccc(Cl)cc1)C1CCCO1 (stereo not drawn) | i | -0.34 | i | -3 | i | i | x | x | x
Cc1sc(NC(=O)C2CCCCC2)c(C#N)c1-c1ccccc1 | i | 1.1 | i | -10 | i | i | i | i | i
COc1cccc(NC(=O)N2CCN(c3nc(-c4cccc(OC)c4)cs3)CC2)c1 | i | 2 | i | -16 | i | i | x | x | x
OCCC1CN(Cc2cc3c(cc2Cl)OCO3)CCN1C1CCCCC1 (stereo not drawn) | i | 0.02 | i | -3 | i | i | x | x | x
Cc1ccc(C)c(N2CCN(C3CCCC(C)C3)CC2)c1 (stereo not drawn) | i | -0.44 | i | -13 | i | i | i | i | i
O=C(N/N=C/c1ccc(-c2cccc(C(F)(F)F)c2)o1)c1cccc(F)c1 | i | 1.9 | -9.9* | -19 | i | i | i | i | i
O=C(NCc1ccco1)C1CCCN1C(=O)Nc1ccc(Br)cc1 (stereo not drawn) | i | -0.22 | i | -4 | i | i | x | x | x
CCN1CCN(C(=O)c2ccc(COc3ccc(Cl)cc3)o2)CC1 | i | 0.92 | i | -5 | i | i | x | x | x
COc1ccc(COCC(O)CN2CCN(S(=O)(=O)c3ccc(C(C)C)cc3)CC2)cc1 (stereo not drawn) | x | x | x | x | i | x | x | x | x
COc1ccc2c(c1)c(CC(=O)OCC(=O)N(C)C)c(C)n2C(=O)c1ccc(Cl)cc1 | i | 0.71 | i | -7 | i | i | x | x | x
COc1ccc(-c2cc(C(=O)N3CCN(C(c4ccccc4)c4ccccc4)CC3)no2)cc1 | i | 0.71 | i | -14 | i | i | x | x | x
O=C1OC(Oc2ccccc2)(c2ccccc2)c2ccccc21 (stereo not drawn) | i | -0.24 | -10* | -16 | i | i | 52%* | i | 48%*
O=C(NCc1ccco1)N1c2ccccc2Sc2ccccc21 | i | -1.8 | i | -8 | i | i | i | i | i
Cc1ccc(F)c(NC(=O)/C(C#N)=C(\O)c2ccc(C(C)(C)C)cc2)c1 | i | 0.8 | i | -11 | i | 7* | i | i | i
CC1c2cc3c(cc2CCN1C(=O)c1ccc(Cl)cc1)OCCCO3 (stereo not drawn) | i | -0.05 | -9.9* | -7 | i | i | 56%* | i | 29%*
COc1ccc2cc(C#N)c(N3CCN(C(=O)c4ccccc4C)CC3)nc2c1 | i | -1.2 | i | -12 | i | i | i | i | i
CC(C)c1ccc(S(=O)(=O)/N=C2\C=C(NS(=O)(=O)c3ccccc3)C(=O)c3ccccc32)cc1 | i | -3 | -9.4* | -27 | i | 18* | 32%* | i | 32%*
CCN1c2ccccc2-c2nc3ccccc3n2C1c1cccs1 (stereo not drawn) | i | -0.43 | -9.3* | -7 | i | i | 59%* | i | 62%*
N#Cc1cc([N+](=O)[O-])ccc1NC(=O)COC(=O)CN1C(=O)C2CCCCC2C1=O (stereo not drawn) | x | x | x | x | i | x | x | x | x
CC(=O)Oc1cccc(Nc2ncnc3ccccc23)c1 | i | -0.89 | i | -6 | i | i | x | x | x
Cc1ccc(C)c(OCC(=O)N2CCc3ccccc3C2)c1 | i | -1.5 | i | -7 | i | i | i | i | i
C[C@H](CO)N1C[C@H](C)[C@@H](CN(C)S(C)(=O)=O)Oc2ccc(NC(=O)NC3CCCCC3)cc2C1=O | x | x | x | x | i | x | x | x | x
O=c1c2ccccc2ncn1CCCSc1ccccc1 | i | 1.8 | i | -10 | i | i | i | i | 30%*
Cc1ccc(-c2nc(N)sc2CC(=O)OCC(=O)N2C(C)CCCC2C)cc1 (stereo not drawn) | i | 1.2 | i | -7 | i | i | i | i | i
COc1cccc(CC(=O)OCC(=O)c2cc(OC)c(OC)c(OC)c2)c1 | x | x | x | x | i | x | x | x | x
SMILES | KCNQ1 pot | Kir21 inh | KCNK9 inh | hERG protect | KCNK3 inh | KCNQ1 block | KCNK9 block conf | Kir21 sel | KCNK9 uninduced
COc1ccc(-c2cc(=O)oc3c(O)c(O)ccc23)cc1 | i | 0.15 | i | -8 | i | i | x | x | x
CCC(c1ccccc1)c1nnc(NC(=O)c2ccco2)s1 (stereo not drawn) | i | -0.12 | -8.7* | -10 | i | i | i | i | i
CCCCOC(=O)c1ccc(NC(=O)c2ccccc2OC)cc1 | i | -0.67 | -9.2* | -9 | i | i | 74%* | i | 32%*
O=C(CNC(=O)c1ccccc1F)OC(C(=O)Nc1cc(C(F)(F)F)ccc1Cl)c1ccccc1 (stereo not drawn) | i | 1.5 | -11* | -9 | i | i | i | i | 32%*
COc1ccc(S(=O)(=O)Nc2cccc(S(=O)(=O)N3CCCCCC3)c2)cc1 | i | -2 | -8.2* | -15 | i | i | 42%* | i | 28%*
COc1cccc(C(=O)/C=C/c2ccc(N3CCCCC3)c([N+](=O)[O-])c2)c1 | i | 1.8 | -8.3* | -11 | i | i | 36%* | i | 35%*
CCC(Sc1ncccc1Nc1ccccn1)C(=O)O (stereo not drawn) | i | -0.91 | i | -10 | i | i | x | x | x
CC(C)C1COC(c2cccn2Cc2ccccc2Cl)=N1 (stereo not drawn) | i | 0.51 | i | -4 | i | i | i | i | 30%*
Cc1ccccc1CN1CCN(c2nc3ccccc3s2)CC1 | i | -1.7 | i | -1 | i | i | i | i | 34%*
CC(C)(C)OC(=O)NCCc1nnc(SCC(N)=O)o1 | i | 1.1 | i | -20 | i | i | x | x | x
CC(C)(C)OC(=O)C[C@H]1C/C=C\C[C@@H](CC(=O)N[C@H](CO)Cc2ccccc2)C(=O)NC[C@H](c2ccccc2)OC1=O | x | x | x | x | i | x | x | x | x
O=C(Nc1ccc(C(=O)N2CCC(N3CCCC3)CC2)cc1)c1ccc(Br)o1 | x | x | x | x | i | x | x | x | x
C=CCNc1nc2ccccc2nc1NS(=O)(=O)c1ccc(F)cc1 | i | 0 | i | -9 | i | i | x | x | x

High-throughput results as filed in PubChem.
